Experimental data as given in ChEMBL document CHEMBL1150820, “New macrolides and furan carboxylic acid derivative from the sponge-derived fungus Cladosporium herbarum” (2001).
Activity calls are given as the source filed them. No cut-off for these calls is given here.

What was measured:
Escherichia coli [1] = assay: Antibacterial activity against Escherichia coli ATCC 25922; format: functional, organism-based
Method in brief: (§1)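 Agar plate diffusion: 5.5 mm susceptibility disks loaded with 5 µg pure compound (1 mg for crude extracts) placed on agar plates seeded with the test organism (B. subtilis 168, S. aureus ATCC 25923, E. coli ATCC 25922 or C. albicans); inhibition zones read after 24 h incubation at 37 °C.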

Bacillus subtilis [2] = assay: Antibacterial activity against Bacillus subtilis 168; format: functional, organism-based; settings: subsp. subtilis str. 168; method in brief: as §1
Staphylococcus aureus [3] = assay: Antibacterial activity against Staphylococcus aureus ATCC 25923; format: functional, organism-based; method in brief: as §1
Candida albicans = assay: Antifungal activity against Candida albicans at 5 ug after 24 hrs by agar plate diffusion assay; format: functional, organism-based; method in brief: as §1
Bacillus subtilis [4] = assay: Antibacterial activity against Bacillus subtilis 168 at 5 ug after 24 hrs by agar plate diffusion assay; format: functional; settings: subsp. subtilis str. 168, 24 h, read-out: IZ; method in brief: as §1
Staphylococcus aureus [5] = assay: Antibacterial activity against Staphylococcus aureus ATCC 25923 at 5 ug after 24 hrs by agar plate diffusion assay; format: functional; settings: ATCC 25923, 24 h, read-out: IZ; method in brief: as §1
Escherichia coli [6] = assay: Antibacterial activity against Escherichia coli ATCC 25922 at 5 ug after 24 hrs by agar plate diffusion assay; format: functional, organism-based; method in brief: as §1

CC1CCCCCC(O)C(=O)C(SC2CC(=O)OC(C)CCCCCC(O)C2=O)CC(=O)O1 (centres undefined)
Activity (Escherichia coli [1]): inactive
Activity (Bacillus subtilis [2]): inactive
Activity (Staphylococcus aureus [3]): inactive

COC(=O)C(O)CSC1CC(=O)OC(C)CCCCCC(O)C1=O (centres undefined)
Activity (Escherichia coli [1]): inactive
Activity (Bacillus subtilis [2]): inactive
Activity (Staphylococcus aureus [3]): inactive

CC(=O)OCc1ccc(C(=O)O)o1 [ACETYL SUMIKI'S ACID]
inhibition zone (IZ) (Candida albicans): inactive
zone of inhibition at 5 µg/disc (Bacillus subtilis [4]): 7 mm
zone of inhibition at 5 µg/disc (Staphylococcus aureus [5]): 7 mm
inhibition zone (IZ) (Escherichia coli [6]): inactive

O=C(O)c1ccc(CO)o1 [SUMIKI'S ACID]
inhibition zone (IZ) (Candida albicans): inactive
zone of inhibition at 5 µg/disc (Bacillus subtilis [4]): 7 mm
zone of inhibition at 5 µg/disc (Staphylococcus aureus [5]): 7 mm
inhibition zone (IZ) (Escherichia coli [6]): inactive
